Experimental data as given in ChEMBL document CHEMBL1146513, “Discorhabdins I and L, cytotoxic alkaloids from the sponge Latrunculia brevis” (J Nat Prod, 2004).
The source made the active and inactive calls. The rule behind the calls is not given here.

Experiments:
K562 = assay: Cytotoxicity against human K562 cells by SRB assay; assay type: functional, cell-based
Outline: (§1)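 Sulforhodamine B colorimetric staining quantifies cell growth and viability. Compounds were run in vitro against a 14-line tumour panel covering prostate, ovary, breast, melanoma, endothelial, NSCLC, leukaemia, pancreas and colon lines, with values reported as GI50.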

LoVo [1] = assay: Cytotoxicity against human doxorubicin-resistant LoVo cells by SRB assay; assay type: functional, cell-based; outline: as §1
HT-29 = assay: Cytotoxicity against human HT-29 cells by SRB assay; assay type: functional; outline: as §1
SK-BR-3 = assay: Cytotoxicity against human SKBR3 cells by SRB assay; assay type: functional, cell-based; outline: as §1
LoVo [2] = assay: Cytotoxicity against human LoVo cells by SRB assay; assay type: functional, cell-based; outline: as §1
PANC-1 = assay: Cytotoxicity against human PANC1 cells by SRB assay; assay type: functional, cell-based; outline: as §1
A549 = assay: Cytotoxicity against human A549 cells by SRB assay; assay type: functional, cell-based; outline: as §1
SK-MEL-28 = assay: Cytotoxicity against human SK-MEL-28 cells by SRB assay; assay type: functional, cell-based; outline: as §1
LNCaP = assay: Cytotoxicity against human LNCAP cells by SRB assay; assay type: functional, cell-based; outline: as §1
IGROV-ET = assay: Cytotoxicity against human IGROV-ET cells by SRB assay; assay type: functional, cell-based; outline: as §1
IGROV = assay: Cytotoxicity against human IGROV cells by SRB assay; assay type: functional, cell-based; outline: as §1
DU-145 = assay: Cytotoxicity against human DU145 cells by SRB assay; assay type: functional, cell-based; outline: as §1
[3] = Cytotoxicity against human HMEC1 cells by SRB assay; assay type: cell-based; conditions: hmec-1; outline: as §1
SK-OV-3 = assay: Cytotoxicity against human SKOV3 cells by SRB assay; assay type: functional, cell-based; outline: as §1

Row | SMILES | Activity (K562) | Activity (LoVo [1]) | GI50 (HT-29) [µM] | Activity (SK-BR-3) | Activity (LoVo [2]) | Activity (PANC-1) | Activity (A549) | Activity (SK-MEL-28) | Activity (LNCaP) | Activity (IGROV-ET) | Activity (IGROV) | Activity (DU-145) | Activity [3] | Activity (SK-OV-3)
1 | O=C1C=C[C@@]23C[C@@H](NC4=C2C2=NCCc5c[nH]c(c52)C4=O)SC3=C1 [1-DEBROMODISCORHABDIN B] | Active | Active | 0.35 | Active | Active | Active | Active | Active | Active | Active | Active | Active | Active | Active
2 | O=C([O-])C(F)(F)F.O=C1C2=C3C4=[N+](CCc5c[nH]c1c54)[C@@H]1C(=O)C=C4S[C@@H](C[C@@]43[C@H]1O)N2 [DISCORHABDIN L] | Active | Active | 0.12 | Active | Active | Active | Active | Active | Active | Active | Active | Active | Active | Active
